According to ChEMBL document CHEMBL2057141, “Imidazolopiperazines: lead optimization of the second-generation antimalarial agents” (J Med Chem, 2012):
Blank lines part the entries; values can stand above or below the molecule they belong to.

Assays:
[1] = system: Plasmodium falciparum; assay: Antimalarial activity against Plasmodium falciparum 3D7 after 72 hrs by SYBR green fluorescence assay; assay type: functional, organism-based; conditions: 3D7, 72 h
How it was run: (§1)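 P. falciparum grown in O+ erythrocytes, screened in medium without human serum plus 0.5% Albumax II. Twelve-point half-log dilutions up to 10 μM final. 0.3% parasitemia, 2.5% hematocrit; 72 h at 37 °C under low-oxygen gas. Lysis buffer with SYBR Green added, 24 h at 25 °C, fluorescence read at 485/530 nm.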

[2] = system: Plasmodium falciparum; assay: Antimalarial activity against Plasmodium falciparum W2 after 72 hrs by SYBR green fluorescence assay; assay type: functional, organism-based; conditions: W2, 72 h; how it was run: as §1
[3] = Metabolic stability in mouse liver microsomes assessed as hepatic extraction ratio by LC/MS/MS analysis; assay type: ADME, Microsome
How it was run: (§2)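 Liver microsomes (human, mouse, rat). Compound depletion followed by LC/MS/MS. Loss of parent used to derive in vitro half-life and hepatic extraction ratio.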

[4] = Metabolic stability in mouse liver microsomes assessed as hepatic extraction ratio by LC/MS/MS analysis in presence of CYP; assay type: ADME, Microsome; how it was run: as §2
[5] = system: Plasmodium berghei; assay: Antimalarial activity against Plasmodium berghei ANKA expressing GFP infected in NMRI mouse assessed as reduction of parasite level in blood at 30 mg/kg, po administered 24 hrs post infection measured after 72 hrs post infection by flow cytometry; assay type: functional; design: scale not given: the % may be the effect or the level left
How it was run: (§3)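 Female NMRI mice (20–22 g, n=3) are infected i.v. with 2×10^7 P. berghei GFP ANKA-infected erythrocytes. Oral compound in 75% PEG300/25% D5W is given at 10 mL/kg, once at 24 h or daily at 24/48/72 h post-infection. Parasitemia is read by flow cytometry at 72 h (single dose) or 96 h (triple dose). Activity is % reduction of mean parasitemia versus untreated controls.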

[6] = system: Plasmodium berghei; assay: Antimalarial activity against Plasmodium berghei ANKA expressing GFP infected in NMRI mouse assessed as reduction of parasite level in blood at 30 mg/kg, po administered 24 hrs post infection qd for 3 days measured after 96 hrs post infection by flow cytometry; assay type: functional; design: scale not given: the % may be the effect or the level left; how it was run: as §3
[7] = system: Plasmodium berghei; assay: Antimalarial activity against Plasmodium berghei ANKA expressing GFP infected in NMRI mouse assessed as increase of mouse survival at 30 mg/kg, po administered 24 hrs post infection (reference value: 6 to 7 days); assay type: functional
[8] = system: Plasmodium berghei; assay: Antimalarial activity against Plasmodium berghei ANKA expressing GFP infected in NMRI mouse assessed as increase of mouse survival at 100 mg/kg, po administered 24 hrs post infection (reference value: 6 to 7 days); assay type: functional
[9] = system: Plasmodium berghei; assay: Antimalarial activity against Plasmodium berghei ANKA expressing GFP infected in NMRI mouse assessed as increase of mouse survival at 30 mg/kg, po administered 24 hrs post infection qd for 3 days (reference value: 6 to 7 days); assay type: functional
[10] = Metabolic stability in rat liver microsomes assessed as hepatic extraction ratio by LC/MS/MS analysis in presence of CYP; assay type: ADME, Microsome; how it was run: as §2
[11] = Metabolic stability in human liver microsomes assessed as hepatic extraction ratio by LC/MS/MS analysis in presence of CYP; assay type: ADME, Microsome; how it was run: as §2
[12] = Permeability of the compound by PAMPA; assay type: ADME
How it was run: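 PAMPA in 96-well filter plates. Permeated compound quantified by UV absorbance at 260–290 nm. Reported as percentage absorbed.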

[13] = Apparent permeability across apical to basolateral side in human Caco2 cells by LC/MS analysis; assay type: ADME, cell-based; conditions: Caco-2
How it was run: (§4)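 Caco-2 monolayers in 96-well format. Compound measured in apical and basolateral chambers by LC/MS, giving Papp in the A–B and B–A directions. Values reported in cm/s × 10⁶.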

[14] = Apparent permeability across basolateral to apical side in human Caco2 cells by LC/MS analysis; assay type: ADME, cell-based; conditions: Caco-2; how it was run: as §4
[15] = Volume of distribution in Balb/c mouse at 5 mg/kg, iv; assay type: ADME, organism-based; design: dose 5 mg/kg, route intravenous; conditions: in vivo
How it was run: (§5)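 Male Balb/c mice (n = 3 per group). Compound as a 2.5 mg/mL solution in PEG300/D5W 3:1, filtered. Given by lateral tail vein at 5 mg/kg (2 mL/kg) or orally at 20 mg/kg (8 mL/kg). Six serial 50 μL retro-orbital blood samples to 24 h, heparinized plasma. Plasma extracted with acetonitrile:methanol 3:1 with internal standard, LC-MS/MS. Noncompartmental analysis; F = AUCpo×dose_iv/AUCiv×dose_po.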

[16] = Clearance in Balb/c mouse plasma at 5 mg/kg, iv; assay type: ADME, organism-based; design: dose 5 mg/kg, route intravenous; how it was run: as §5
[17] = Half life in Balb/c mouse at 5 mg/kg, iv; assay type: ADME, organism-based; design: dose 5 mg/kg, route intravenous; conditions: in vivo; how it was run: as §5
[18] = system: Mus musculus; assay: AUC (0 to 24 hrs) in Balb/c mouse at 5 mg/kg, iv; assay type: ADME, organism-based, Plasma; design: time < 24 hr, dose 5 mg/kg, route intravenous; conditions: in vivo; how it was run: as §5
[19] = Cmax in Balb/c mouse at 20 mg/kg, po; assay type: ADME, organism-based; design: dose 20 mg/kg, route oral; conditions: in vivo; how it was run: as §5
[20] = Tmax in Balb/c mouse at 20 mg/kg, po; assay type: ADME, organism-based; design: dose 20 mg/kg, route oral; conditions: in vivo; how it was run: as §5
[21] = Half life in Balb/c mouse at 20 mg/kg, po; assay type: ADME, organism-based; design: dose 20 mg/kg, route oral; conditions: in vivo; how it was run: as §5
[22] = system: Mus musculus; assay: AUC (0 to 24 hrs) in Balb/c mouse at 20 mg/kg, po; assay type: ADME, organism-based, Plasma; design: time < 24 hr, dose 20 mg/kg, route oral; conditions: in vivo; how it was run: as §5
[23] = system: Mus musculus; assay: Oral bioavailability in Balb/c mouse at 20 mg/kg; assay type: ADME, organism-based; conditions: in vivo; how it was run: as §5
[24] = system: Rattus norvegicus; assay: (§6) Cmax in Wistar rat at 10 mg/kg, po; assay type: ADME, organism-based; design: dose 10 mg/kg, route oral; conditions: in vivo, BLD = below limit of detection
How it was run: (§7)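 Rat snapshot PK: two Wistar rats dosed orally at 10 mg/kg, formulated at 2.5 mg/mL in 75% PEG300/25% D5W. Blood (100 μL) taken at 0.5, 1, 3 and 5 h post dose. Plasma pooled by sampling time, then analysed by LC-MS/MS.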

[25] = AUC (0 to 5 hrs) in Wistar rat at 10 mg/kg, po; assay type: ADME, organism-based; design: dose 10 mg/kg, route oral; conditions: plasma
[26] = as §6; assay type: ADME, organism-based; design: dose 10 mg/kg, route oral; conditions: Wistar, in vivo; how it was run: as §7
[27] = system: Rattus norvegicus; assay: Dose normalized AUC (0 to 5 hrs) in Wistar rat at 10 mg/kg, po; assay type: ADME, organism-based; design: dose 10 mg/kg, route oral; conditions: in vivo; how it was run: as §7
[28] = system: Plasmodium berghei; assay: Antimalarial activity against Plasmodium berghei ANKA expressing GFP infected in po dosed NMRI mouse assessed as reduction of parasite level in blood administered 24 hrs post infection measured after 72 hrs post infection by flow cytometry; assay type: functional

Compound: Cc1ccc(Nc2c(-c3ccc(F)cc3)nc3n2CC(=O)NC3(C)C)cc1
EC50 [1]: 138 nM
EC50 [2]: 136 nM
hepatic extraction ratio [3]: 0.72
hepatic extraction ratio [4]: 0.72

Compound: CC1(C)c2nc(-c3ccc(F)cc3)c(Nc3ccc(F)c(Cl)c3)n2CCN1C(=O)CN
EC50 [1]: 27 nM
EC50 [2]: 24 nM

Compound: C[C@H]1[C@H](OC(=O)CCC(=O)O)O[C@@H]2O[C@@]3(C)CC[C@H]4[C@H](C)CC[C@@H]1[C@@]24OO3 [ARTESUNATE]
Activity [5]: 95.6%
Activity [6]: 99%
Survival [7]: 5.8 days
Survival [8]: 7 days
Survival [9]: 12.2 days

Compound: Cc1ccc(Nc2c(-c3ccc(F)cc3)nc3n2CCNC3(C)C)cc1
EC50 [1]: 13 nM
EC50 [2]: 13 nM
hepatic extraction ratio [3]: 0.77
hepatic extraction ratio [4]: 0.87
hepatic extraction ratio [10]: 0.93
hepatic extraction ratio [11]: 0.88
permeability [12]: 99.9%
Papp A→B [13]: 15.6 ×10⁻⁶ cm/s
Papp B→A [14]: 6.96 ×10⁻⁶ cm/s

Compound: Cc1ccc(Nc2c(-c3ccc(F)cc3)nc3n2CCN(C(=O)C(C)(C)N)C3(C)C)cc1
EC50 [1]: 2 nM
EC50 [2]: 4 nM
permeability [12]: 99.5%
Papp A→B [13]: 3.5 ×10⁻⁶ cm/s
Papp B→A [14]: 2.37 ×10⁻⁶ cm/s
Vd [15]: 7.5 L/kg
clearance [16]: 36.1 mL/min/kg
half-life [17]: 18 h
AUC [18]: 7.607 µM·h
Cmax [19]: 1640 nM
Tmax [20]: 1 h
half-life [21]: 14.5 h
AUC [22]: 32.409 µM·h
F [23]: 107%
Survival [7]: 15.3 days
Survival [8]: 16.7 days
Cmax [24]: BLD

Compound: CC1(C)NCCn2c1nc(-c1ccc(F)cc1)c2Nc1ccc(F)cc1
EC50 [1]: 5 nM
EC50 [2]: 5 nM
hepatic extraction ratio [3]: 0.8
hepatic extraction ratio [4]: 0.8
hepatic extraction ratio [10]: 0.92
hepatic extraction ratio [11]: 0.92
permeability [12]: 99.9%
Vd [15]: 1.2 L/kg
clearance [16]: 25.9 mL/min/kg
half-life [17]: 0.8 h
AUC [18]: 9.09 µM·h
Cmax [19]: 6400 nM
Tmax [20]: 1 h
half-life [21]: 2.95 h
AUC [22]: 19.447 µM·h
F [23]: 53%
Activity [5]: 90%
Survival [7]: 7 days
Survival [8]: 9.7 days
Survival [9]: 12 days
AUC(0-t) at 4 h [25]: 0.423 µM·h
Cmax [26]: 202 nM
AUC/dose [27]: 0.9 min.ug/ml/(mg/kg)

Compound: CC(C)(N)C(=O)N1CCn2c(nc(-c3ccc(F)cc3)c2Nc2ccc(F)c(F)c2)C1
ED99 [28]: 26.5 mg/kg

The remaining lines, values ahead:

EC50 [1]: 4 nM
EC50 [2]: 4 nM
Compound: NCC(=O)N1CCn2c(nc(-c3ccc(F)cc3)c2Nc2ccc(F)c(Cl)c2)C1

EC50 [1]: 24 nM
EC50 [2]: 23 nM
permeability [12]: 52%
AUC [18]: 1.072 µM·h
AUC [22]: 0.965 µM·h
Compound: NCC(=O)N1CCn2c(nc(-c3ccc(F)cc3)c2Nc2ccc(F)cc2)C1

EC50 [1]: 20 nM
EC50 [2]: 25 nM
permeability [12]: 81%
AUC [18]: 3.442 µM·h
AUC [22]: 17.894 µM·h
Compound: CC(C)(N)C(=O)N1CCn2c(nc(-c3ccc(F)cc3)c2Nc2ccc(F)cc2)C1

EC50 [1]: 80 nM
EC50 [2]: 76 nM
Compound: CC1(C)CN(C(=O)CN)Cc2nc(-c3ccc(F)cc3)c(Nc3ccc(F)cc3)n21
